The text below walks through data of ChEMBL document CHEMBL2429734, “Expedient Synthesis of SMAMPs via Click Chemistry” (ACS Med Chem Lett, 2013).

A word on the HC50: it is the concentration that lyses half of the red blood cells. Broadly, the MIC is the least concentration at which growth counts as inhibited.

Series [1] can be described thus: Hemolytic activity in human RBC assessed as release of hamoglobin after 1 hr. The class given is ADME, cell-based, Erythrocyte. The following applies: for HC50 at 1 h: human red blood cells. Summed up: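 Lysis of human erythrocytes measured. HC50 was taken as the lowest concentration causing 50% lysis of the red blood cells.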
The next series concerns Klebsiella pneumoniae. Kind of series: Antibacterial activity against Klebsiella pneumoniae ATCC 13883 assessed as growth inhibition after 18 hrs by broth microdilution method in absence of 40% mouse serum. The format is functional. The following applies: ATCC 13883, 18 h. Summed up:
(§1)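 MIC determined by Hancock's method for cationic antimicrobial peptides, a slight modification of the CLSI microbroth dilution method, run in medium without mouse serum. Strains were S. aureus ATCC 27660, E. coli ATCC 25922, E. faecalis ATCC 29212, P. aeruginosa ATCC 10145 and K. pneumoniae ATCC 13883.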
For orientation: Dilution methods test growth across graded concentrations, often in twofold steps.

The test system of a further series is Pseudomonas aeruginosa. Kind of series: Antibacterial activity against Pseudomonas aeruginosa ATCC 10145 assessed as growth inhibition after 18 hrs by broth microdilution method in absence of 40% mouse serum. The class given is functional. Particulars: ATCC 10145, 18 h. Summed up: as §1
The next series has as its system Enterococcus faecalis. Put plainly: Antibacterial activity against Enterococcus faecalis ATCC 29212 assessed as growth inhibition after 18 hrs by broth microdilution method in absence of 40% mouse serum. The format is functional. Particulars: ATCC 29212, 18 h. In outline: as §1
Series [2] has as its system Escherichia coli. Put plainly: Antibacterial activity against Escherichia coli ATCC 25922 assessed as growth inhibition incubated for 30 mins prior to inoculation measured after 18 hrs by broth microdilution method in presence of 40% mouse serum. The format is functional. In outline: (§2)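 Hancock-modified CLSI microbroth dilution MIC run in the presence of 40% mouse serum against S. aureus ATCC 27660 or E. coli ATCC 25922. 40% was the highest serum level used because bacterial growth was impaired at higher percentages.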

Series [3] has as its system Escherichia coli. Kind of series: Antibacterial activity against Escherichia coli ATCC 25922 assessed as growth inhibition after 18 hrs by broth microdilution method in absence of 40% mouse serum. The class given is functional. The following applies: ATCC 25922, 18 h. In outline: as §1
Series [4] deals with Staphylococcus aureus. Put plainly: Antibacterial activity against Staphylococcus aureus ATCC 27660 assessed as growth inhibition incubated for 30 mins prior to inoculation measured after 18 hrs by broth microdilution method in presence of 40% mouse serum. The format is functional. In outline: as §2
Series [5] deals with Staphylococcus aureus. Kind of series: Antibacterial activity against Staphylococcus aureus ATCC 27660 assessed as growth inhibition after 18 hrs by broth microdilution method in absence of 40% mouse serum. The format is functional. The following applies: ATCC 27660, 18 h. Summed up:
as §1

Series [6] is described as follows: Ratio of compound HC50 to pexiganan HC50 for human RBC. Particulars: erythrocyte. The class given is ADME, cell-based.
Series [7] in a line: Selectivity ratio of HC50 for human RBC to MIC for Escherichia coli ATCC 25922. The format is functional.
A short description of series [8]: Selectivity ratio of HC50 for human RBC to MIC for Staphylococcus aureus ATCC 27660. The format is functional.

PEXIGANAN ACETATE: in series [1] (erythrocyte, 1 h), the HC50 was 120 µg/mL.

For the compound `NCCCOc1cc(OCCCN)cc(-n2cc(-c3ccc4ccc(-c5cn(-c6cc(OCCCN)cc(OCCCN)c6)nn5)cc4c3)nn2)c1.O=C(O)C(F)(F)F.O=C(O)C(F)(F)F.O=C(O)C(F)(F)F.O=C(O)C(F)(F)F`, the 50% haemolytic concentration (HC50) at 1 h in [1] came out at 693 µg/mL. Moreover, the minimal inhibitory concentration (MIC) is 50 µg/mL in the series on Klebsiella pneumoniae; > 50 µg/mL in the series on Pseudomonas aeruginosa; 25 µg/mL with Enterococcus faecalis; 6.25 µg/mL in the series with Escherichia coli [2]; > 50 µg/mL with Escherichia coli [3]; 0.39 µg/mL with Staphylococcus aureus [4]. Moreover, the MIC in the series with Staphylococcus aureus [5] is 12.5 µg/mL.

For the compound `NCCCOc1cc(C#Cc2ccc3ccc(C#Cc4cc(OCCCN)cc(OCCCN)c4)cc3c2)cc(OCCCN)c1.O=C(O)C(F)(F)F.O=C(O)C(F)(F)F.O=C(O)C(F)(F)F.O=C(O)C(F)(F)F`, the HC50 at 1 h in [1] stood at 3.4 µg/mL. Besides, the minimum inhibitory concentration (MIC) with Escherichia coli [2] came out at 12.5 µg/mL; in the series on Staphylococcus aureus [4] it was 3.13 µg/mL.

With `NCCCOc1cc(OCCCN)cc(-c2ccc3ccc(-c4cc(OCCCN)cc(OCCCN)c4)cc3c2)c1.O=C(O)C(F)(F)F.O=C(O)C(F)(F)F.O=C(O)C(F)(F)F.O=C(O)C(F)(F)F`, the HC50 at 1 h in [1] came out at 194 µg/mL. The MIC in the series with Escherichia coli [2] was 25 µg/mL; in the series on Staphylococcus aureus [4] it was 1.56 µg/mL.

In the case of `NCCCOc1cccc(-n2cc(-c3cccc(-c4cn(-c5cccc(OCCCN)c5)nn4)c3)nn2)c1.O=C(O)C(F)(F)F.O=C(O)C(F)(F)F`, the minimum inhibitory concentration (MIC) in the series on Klebsiella pneumoniae is > 50 µg/mL; in the series with Pseudomonas aeruginosa, 25 µg/mL; with Enterococcus faecalis, 25 µg/mL; in the series with Escherichia coli [2], 25 µg/mL; with Escherichia coli [3], 25 µg/mL; in the series with Staphylococcus aureus [4], 12.5 µg/mL. Also, the MIC in the series with Staphylococcus aureus [5] was found to be 50 µg/mL.

For `NCCCOc1cccc(-n2cc(-c3ccc4ccc(-c5cn(-c6cccc(OCCCN)c6)nn5)cc4c3)nn2)c1.O=C(O)C(F)(F)F.O=C(O)C(F)(F)F`, the minimal inhibitory concentration (MIC) with Klebsiella pneumoniae was > 50 µg/mL; in the series with Pseudomonas aeruginosa, > 50 µg/mL; in the series on Enterococcus faecalis it was 50 µg/mL; in the series with Escherichia coli [2], > 50 µg/mL; with Escherichia coli [3], > 50 µg/mL; in the series on Staphylococcus aureus [4] it was 12.5 µg/mL. Also, the MIC in the series on Staphylococcus aureus [5] is > 50 µg/mL.

For the compound `NCCCOc1ccc(-n2cc(-c3cccc(-c4cn(-c5ccc(OCCCN)c(OCCCN)c5)nn4)c3)nn2)cc1OCCCN.O=C(O)C(F)(F)F.O=C(O)C(F)(F)F.O=C(O)C(F)(F)F.O=C(O)C(F)(F)F`, the Ratio in series [6] turned out to be 10. Further, the Selectivity ratio in series [7] was > 160; in series [8], > 2500. Also, the 50% haemolytic concentration (HC50) at 1 h in series [1] was > 1000 µg/mL. Besides, the MIC with Klebsiella pneumoniae was > 50 µg/mL; in the series with Pseudomonas aeruginosa it was 50 µg/mL; in the series with Escherichia coli [2], 6.25 µg/mL; in the series with Escherichia coli [3], > 50 µg/mL; in the series on Staphylococcus aureus [4], 0.39 µg/mL; in the series with Staphylococcus aureus [5] it was 12.5 µg/mL.

Regarding `NCCCOc1cc(-n2cc(-c3ccc4ccc(-c5cn(-c6cc(OCCCN)c(OCCCN)c(OCCCN)c6)nn5)cc4c3)nn2)cc(OCCCN)c1OCCCN.O=C(O)C(F)(F)F.O=C(O)C(F)(F)F.O=C(O)C(F)(F)F.O=C(O)C(F)(F)F.O=C(O)C(F)(F)F.O=C(O)C(F)(F)F`, the concentration for 50% haemolysis (HC50) at 1 h in series [1] is 828 µg/mL. The MIC was > 50 µg/mL in the series on Klebsiella pneumoniae; 12.5 µg/mL with Pseudomonas aeruginosa; 50 µg/mL with Enterococcus faecalis; 25 µg/mL with Escherichia coli [2]; 25 µg/mL with Escherichia coli [3]; 0.19 µg/mL in the series on Staphylococcus aureus [4]. Besides, the MIC in the series with Staphylococcus aureus [5] came out at 12.5 µg/mL.

In the case of `NCCCOc1ccc(-n2cc(-c3ccc4ccc(-c5cn(-c6cc(OCCCN)c(OCCCN)c(OCCCN)c6)nn5)cc4c3)nn2)cc1OCCCN.O=C(O)C(F)(F)F.O=C(O)C(F)(F)F.O=C(O)C(F)(F)F.O=C(O)C(F)(F)F.O=C(O)C(F)(F)F`, the 50% haemolytic concentration (HC50) at 1 h in series [1] came to 94 µg/mL. Moreover, the MIC is > 50 µg/mL in the series on Klebsiella pneumoniae; 50 µg/mL in the series with Pseudomonas aeruginosa; 25 µg/mL in the series with Enterococcus faecalis; 25 µg/mL in the series on Escherichia coli [2]; 50 µg/mL in the series with Escherichia coli [3]; 0.39 µg/mL in the series on Staphylococcus aureus [4]. Besides, the MIC in the series on Staphylococcus aureus [5] is 12.5 µg/mL.

As for `NCCCOc1cc(OCCCN)cc(-n2cc(-c3ccc4c(ccc5cc(-c6cn(-c7cc(OCCCN)cc(OCCCN)c7)nn6)ccc54)c3)nn2)c1.O=C(O)C(F)(F)F.O=C(O)C(F)(F)F.O=C(O)C(F)(F)F.O=C(O)C(F)(F)F`, the 50% haemolytic concentration (HC50) at 1 h in series [1] stood at 109 µg/mL. Besides, the MIC in the series on Klebsiella pneumoniae was > 50 µg/mL; in the series on Pseudomonas aeruginosa it was 25 µg/mL; in the series with Enterococcus faecalis it was 50 µg/mL; in the series with Escherichia coli [2], 12.5 µg/mL; with Escherichia coli [3] it was > 50 µg/mL; in the series on Staphylococcus aureus [4], 0.39 µg/mL. Moreover, in the series with Staphylococcus aureus [5], the MIC amounted to 25 µg/mL.

`NCCCOc1ccc(-n2cc(-c3ccc4ccc(-c5cn(-c6ccc(OCCCN)c(OCCCN)c6)nn5)cc4c3)nn2)cc1OCCCN.O=C(O)C(F)(F)F.O=C(O)C(F)(F)F.O=C(O)C(F)(F)F.O=C(O)C(F)(F)F`: the HC50 at 1 h in [1] was 81 µg/mL. The MIC is 50 µg/mL with Klebsiella pneumoniae; 50 µg/mL with Pseudomonas aeruginosa; 25 µg/mL in the series with Enterococcus faecalis; 3.13 µg/mL in the series with Escherichia coli [2]; > 50 µg/mL in the series on Escherichia coli [3]; 0.19 µg/mL with Staphylococcus aureus [4]. Further, the MIC in the series with Staphylococcus aureus [5] amounted to 25 µg/mL.
